# TCR CD3 inh: inhibitors of human TCR-CD3 interaction, primary screen, biochemical, fluorescence, TAMRA-labeled TCR probe; 360,000 compounds, 0.37% hits; inhibition, % at 9.4 µM; AID 651800, 2012; T-cell receptor (TCR); in the data active = inhibition above about 19%;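 note: recombinant mutant TCR 2C K166C tagged with TAMRA read by polarization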
# HTRA1 inhibitor: HTRA1 serine protease inhibitors, primary screen, biochemical, fluorescence polarization, HTS; recombinant HTRA1, FP-rhodamine activity-based probe; 340,000 compounds, 0.5% hits; inhibition, % at 5.96 µM; in the data active = inhibition above about 36%
# Target sequence (Q92743 whole entry, looked up): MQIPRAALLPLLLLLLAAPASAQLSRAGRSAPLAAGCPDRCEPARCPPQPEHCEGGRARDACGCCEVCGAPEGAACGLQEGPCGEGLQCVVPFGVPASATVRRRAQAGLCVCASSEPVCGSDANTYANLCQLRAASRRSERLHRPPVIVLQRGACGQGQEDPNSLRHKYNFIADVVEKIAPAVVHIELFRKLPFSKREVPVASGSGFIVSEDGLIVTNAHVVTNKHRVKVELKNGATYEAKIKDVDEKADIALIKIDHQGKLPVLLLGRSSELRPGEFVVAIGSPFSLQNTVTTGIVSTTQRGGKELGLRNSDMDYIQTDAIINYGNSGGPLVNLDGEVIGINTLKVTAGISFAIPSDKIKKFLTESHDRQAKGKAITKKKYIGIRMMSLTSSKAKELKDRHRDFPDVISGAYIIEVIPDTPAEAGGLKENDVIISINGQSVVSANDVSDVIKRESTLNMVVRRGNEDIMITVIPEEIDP
# mABHD4 FP: ABHD4 inhibitors, primary screen, biochemical, fluorescence polarization, mouse; (Lyso)-N-acylphosphatidylethanolamine lipase (Mus musculus), Q8VD66; purified mABHD4, FP-Rh probe fluorescence polarization; inhibition, % at 8.92 µM; 370,000 compounds, 0.54% hits; AID 720543, 2013;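 active = inhibition exceeding the mean over every tested compound plus 3 SD, cut at about 30% in these data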
#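 Test system: mABHD4 protein; Read-out basis: % inhibition; Incubation: 45 min + 60 min at 25 °C; Repeats: single replicate; Technique: fluorescence polarization with parallel and perpendicular emission, 525/598 nm; Compound: 8.92 µM, single dose; Benchmarks: full inhibition S159A mutant plus DMSO, zero as sample-well median.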
# DDE Tn6 FP inh: inhibitors of Tn6 peptide binding to fibrin DD(E), primary screen, biochemical, fluorescence polarization, human fibrin, Tn6 probe. Fibrinogen beta chain (Homo sapiens), P02675. Fibrin DD(E) TRITC-Tn6 fluorescence polarization displacement. inhibition, % at 8.3 µM. 370,000 compounds, 0.21% hits;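 active = inhibition above a per-campaign cutoff: mean of compounds within control limits plus 3 SD, cut at about 15% in these data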
# DDE Tn7 FP inh: inhibitors of Tn7 peptide binding to fibrin DD(E), primary screen, biochemical, fluorescence polarization, human fibrin, Tn7 probe. Fibrinogen beta chain (Homo sapiens), P02675. 370,000 compounds, 0.13% hits. inhibition, % at 8.3 µM. FP displacement of FITC-Tn7 peptide from fibrin DD(E); 0% = median of compound wells per plate;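 active = inhibition above the mean of compounds falling within the control limits plus 3 SD of them, cut at about 14% in these data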
#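 Assay system: human fibrin DD(E) protein / Input: 2 µM fibrin DD(E) / Benchmarks: high control of 10 µM Aha-Tn7 peptide / Measured by: fluorescence polarization of the labelled Tn7 tracer / Medium: Tris buffer with calcium and detergent, pH 7.8 / Timing: 10 min compound pre-incubation, 3 h probe incubation at room temperature / Repeats: one replicate per compound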
# mABHD4 conf: ABHD4 inhibitors, retest, confirmation, biochemical, fluorescence polarization, mouse | inhibition, % at 8.92 µM | purified mABHD4, FP-Rh probe fluorescence polarization | 1,800 compounds, 55% hits | shares compounds with mABHD4 FP;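 active = mean inhibition across replicates above the hit cutoff set in the primary screen, cut at about 30% in these data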
# A number is an active result; . = inactive; / = no result shown; + = active, no number. An excerpt weighted towards active compounds, which were near 1.3% of everything screened.
SMILES,TCR CD3 inh,HTRA1 inhibitor,mABHD4 FP,DDE Tn6 FP inh,DDE Tn7 FP inh,mABHD4 conf
OC(CSc1ccccc1)CN1CCN(c2ccccc2)CC1 (stereo unspecified),.,.,.,.,.,/
NC(=O)c1ccsc1NC(=O)c1ccc([N+](=O)[O-])o1,.,.,50,.,.,56
O=C(C=Cc1ccco1)c1ccc([N+](=O)[O-])cc1,.,.,37.4,.,.,.
CC(C)=CC(=O)OCc1csc(CC(=O)Nc2ccccc2C)n1,.,.,.,.,.,/
Oc1ccc2c(c1)OCC1(O)Cc3cc(O)c(O)cc3C21 (stereo unspecified),/,.,110,+,28,129
N#Cc1c(Cl)nsc1NN,.,.,73,.,.,.
Cc1nc2cc(NC(=O)c3ccc(Br)s3)ccc2s1,.,.,.,.,.,/
COc1ccccc1-c1cc(N)n(S(=O)(=O)c2cccc3nsnc23)n1,.,.,.,.,.,/
CCCCCc1ccc(OCCCC[n+]2ccc(C)cc2)c(CCCCC)c1,.,.,30.1,.,.,35.5
Cc1ncc(CN2CCCCC2C(=O)Nc2ccc(Oc3ccccc3)nc2)cn1 (stereo unspecified),.,.,.,.,.,/
Cc1ccc(-c2onc(C)c2C)cc1S(=O)(=O)N1CCOc2ccccc21,.,.,.,.,.,/
Nc1c(Br)cc2c([nH]c(=O)c3ccccc32)c1Br,.,.,42.5,.,.,36.8
c1cc2c3c(cccc3c1)NC1(CCCCC1)N2,.,.,.,.,.,/
Cc1nnc(Nc2ccc(O)cc2)[nH]c1=O,.,.,43,.,.,.
COc1ccc(C(O)c2nc(-c3ccccc3OC)cs2)cc1 (stereo unspecified),.,/,.,.,.,/
CCOc1ccccc1NC(=O)C(OC(=O)c1ccccc1)c1ccccc1 (stereo unspecified),.,.,.,.,.,/
O=C(O)c1ccc(-c2cccc(-c3nn4c(=O)cc(N5CCNCC5)nc4s3)c2)cc1,.,/,.,.,.,/
Cc1ccc2c(c1)Sc1c(ccc3ccccc13)N2,.,.,29.7,.,.,38.0
CCOc1ccc2[nH]c3c(NCCN(C)C)ncnc3c2c1,.,.,.,.,.,/
CCOc1cc(S(=O)(=O)n2cc(-c3ccc(F)cc3)c(N)n2)cc(OCC)c1OCC,.,.,49,.,.,65
O=C(CN1C(=O)/C(=C2/SC(=S)N(CCS(=O)(=O)O)C2=O)c2ccccc21)Nc1cccc(Br)c1,.,.,60,.,.,70
COc1ccc(Nc2nc(NC(C)(C)C)nc(N3CCCC3)n2)c(OC)c1,.,.,34.0,.,.,48.4
COc1ccc2nc3cc(Cl)ccc3c(Nc3cc(CN4CCCC4)c(O)c(CN4CCCC4)c3)c2n1,.,/,37,.,.,31
Cc1ccc(CN2C(=O)N/C(=C\c3ccc(-c4ccc(C(=O)O)cc4C)o3)C2=O)cc1,.,.,43,.,.,40
COc1ccc(C(=O)Nc2ccc(Cl)c(S(=O)(=O)Nc3ccccc3OC)c2)cc1,.,.,.,.,.,/
SMILES,TCR CD3 inh,HTRA1 inhibitor,mABHD4 FP,DDE Tn6 FP inh,DDE Tn7 FP inh,mABHD4 conf
N#CCC(=O)Nc1ccc(C(=O)OCC(=O)c2ccc3c(c2)NC(=O)CO3)cc1,.,.,.,.,.,/
O=c1c(-c2ccco2)nc2ccccc2n1C(c1ccccc1)c1nc2ccccc2[nH]1 (stereo unspecified),.,/,.,.,.,/
Fc1ccc(-n2nnc(-c3ccccc3)n2)cc1,.,.,.,.,.,/
Cc1ccc(NC(=O)CN2C(=O)S/C(=C/c3ccc(O)c([N+](=O)[O-])c3)C2=O)cc1C,.,.,51,.,.,63
CCOc1ccc(/C=N/NC(=O)c2cc(-c3ccco3)nc3ccccc23)cc1,.,.,.,.,.,/
COc1cc(CCC(=O)Nc2cc(Cl)ccc2N2CCN(C)CC2)cc(OC)c1OC,.,.,.,.,.,/
Cc1csc(N=Cc2ccc([N+](=O)[O-])o2)n1,.,.,29.7,.,.,.
O=c1[nH][nH]c2c([N+](=O)[O-])ccc(F)c12,.,/,36,.,.,34
CNc1c(NS(=O)(=O)c2ccc(Cl)cc2)c(=O)oc2ccccc12,.,.,.,.,.,/
CC(=O)N(c1ccc2oc(=O)sc2c1)S(=O)(=O)c1ccccc1,.,.,.,.,.,/
CC(/C=N/Nc1nc2ccccc2[nH]1)=C\c1ccccc1,.,.,42,.,.,44
Cc1n[nH]c(=S)n(NC(=O)CC(=O)Nn2c(=S)[nH]nc(C)c2=O)c1=O,.,.,.,.,.,/
CCC(C)NC(=O)CCn1c(-c2ccc(F)cc2)cc(C(C)=O)c1C (stereo unspecified),.,.,.,.,.,/
CCOc1cc(-c2cn(S(=O)(=O)c3cccc4nsnc34)nc2N)cc(OCC)c1OCC,.,.,31,.,.,51
O=C(Nc1ccc(F)cc1)C(CCc1ccccc1)N1CCN(c2ccncc2)CC1 (stereo unspecified),.,/,.,.,.,/
O=C(O)Cc1c[nH]c2cccc(O)c12,.,.,53,.,.,.
O=C(Nc1nc2ccccc2s1)c1cc(-c2ccco2)nc2ccccc12,.,.,.,.,.,/
COC(=O)C1CN(C2CCCC2)CCS(=O)(=O)N1Cc1cn(Cc2ccc(Cl)cc2)nn1 (stereo unspecified),/,/,.,.,.,/
Cc1ccccc1NC1=C/C(=N\S(=O)(=O)c2ccc(C(=O)O)cc2)c2ccccc2C1=O,.,.,63,.,.,65
COc1ccc(C(=O)Nc2cc3c(cc2C(=O)O)OCCCO3)c(OC)c1,.,.,35,.,.,55
CC1=NN(c2ccccc2)C(=O)/C1=C/c1c(O)n(-c2ccc(F)cc2)[nH]c1=O,.,.,37,.,.,47
C/C(=N\NC(=O)c1ccccc1O)c1cccc(NC(=O)c2ccccc2)c1,.,.,.,.,.,/
